The values below come from ChEMBL document CHEMBL4385618, “Exploring small molecules with pan-genotypic inhibitory activities against hepatitis C virus NS3/4A serine protease” (Bioorg Med Chem Lett, 2019).

Active and inactive are the calls of the source. The calls are words filed in the database; no cut-off is given here.

A short description of assay [1]: Inhibition of recombinant wild type full length His-tagged HCV genotype 1b NS3 (1027 to 1657 residues)/4A (1658 to 1711 residues) protease expressed in Escherichia coli rosetta (DE3) cells using Ac-DE-Dap(QXL520)-EE-Abu-Psi-[COO]AS-C(5-FAMsp)-NH2 as substrate preincubated up to 10 mins followed by substrate addition and measured for 10 mins by fluorescence-based microplate reader analysis. Further details: species or system Hepatitis C virus subtype 1b. The essentials: (§1)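 IC50 came from the fluorescence-based enzymatic assay by fitting the inhibition curve to the three-parameter Hill equation.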

The subject of assay [2] is Hepatitis C virus serine protease, NS3/NS4A (Hepatitis C virus), D2K2A8+A3EZI9 [R155K]. The experiment in a line: Inhibition of recombinant full length His-tagged HCV genotype 1b NS3/4A (1027 to 1657 residues) protease R155K (NS3) mutant expressed in Escherichia coli rosetta (DE3) cells using Ac-DE-Dap(QXL520)-EE-Abu-Psi-[COO]AS-C(5-FAMsp)-NH2 as substrate preincubated up to 10 mins followed by substrate addition and measured for 10 mins by fluorescence-based microplate reader analysis. To be noted: Hepatitis C virus subtype 1b. The essentials: (§2)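 IC50 values come from a fluorescence-based enzymatic assay, with dose-response curves fitted to a three-parameter Hill equation. The mutants were genotype 1b NS3/4A.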

The test system of assay [3] is Hepatitis C virus genotype 4. The experiment in a line: Inhibition of recombinant HCV genotype 4 NS3/4A protease using Ac-DE-Dap(QXL520)-EE-Abu-Psi-[COO]AS-C(5-FAMsp)-NH2 as substrate preincubated up to 10 mins followed by substrate addition and measured for 10 mins by fluorescence-based microplate reader analysis. The essentials:
as §1

A short description of assay [4]: (§3) Inhibition of recombinant HCV genotype 3a NS3/4A protease using Ac-DE-Dap(QXL520)-EE-Abu-Psi-[COO]AS-C(5-FAMsp)-NH2 as substrate preincubated up to 10 mins followed by substrate addition and measured for 10 mins by fluorescence-based microplate reader analysis. Also on record: species or system Hepatitis C virus subtype 3a. The method in brief:
as §1

Assay [5] concerns Hepatitis C virus subtype 2a. Put plainly: Inhibition of recombinant HCV genotype 2a NS3/4A protease using Ac-DE-Dap(QXL520)-EE-Abu-Psi-[COO]AS-C(5-FAMsp)-NH2 as substrate preincubated up to 10 mins followed by substrate addition and measured for 10 mins by fluorescence-based microplate reader analysis. The essentials:
as §1

In assay [6] the test system is Hepatitis C virus subtype 1a. The experiment in a line: Inhibition of recombinant HCV genotype 1a NS3/4A protease using Ac-DE-Dap(QXL520)-EE-Abu-Psi-[COO]AS-C(5-FAMsp)-NH2 as substrate preincubated up to 10 mins followed by substrate addition and measured for 10 mins by fluorescence-based microplate reader analysis. The essentials:
as §1

The nature of assay [7]: Binding affinity to recombinant full length His-tagged HCV genotype 1b NS3 (1027 to 1657 residues)/4A (1658 to 1711 residues) protease expressed in Escherichia coli rosetta (DE3) cells assessed as dissociation constant by SPR analysis. Further details: species or system Hepatitis C virus subtype 1b. For orientation: Surface plasmon resonance follows binding to a sensor surface in real time, without labels.

The subject of assay [8] is Hepatitis C virus serine protease, NS3/NS4A (Hepatitis C virus), D2K2A8+A3EZI9 [A156S]. Put plainly: Inhibition of recombinant full length His-tagged HCV genotype 1b NS3/4A (1027 to 1657 residues) protease A156S (NS3) mutant expressed in Escherichia coli rosetta (DE3) cells using Ac-DE-Dap(QXL520)-EE-Abu-Psi-[COO]AS-C(5-FAMsp)-NH2 as substrate preincubated up to 10 mins followed by substrate addition and measured for 10 mins by fluorescence-based microplate reader analysis. To be noted: Hepatitis C virus subtype 1b. The essentials:
as §2

In assay [9] the test system is Hepatitis C virus serine protease, NS3/NS4A (Hepatitis C virus), D2K2A8+A3EZI9 [V36M]. Put plainly: Inhibition of recombinant full length His-tagged HCV genotype 1b NS3/4A (1027 to 1657 residues) protease V36M (NS3) mutant expressed in Escherichia coli rosetta (DE3) cells using Ac-DE-Dap(QXL520)-EE-Abu-Psi-[COO]AS-C(5-FAMsp)-NH2 as substrate preincubated up to 10 mins followed by substrate addition and measured for 10 mins by fluorescence-based microplate reader analysis. To be noted: Hepatitis C virus subtype 1b. The method in brief: as §2

Assay [10] deals with Hepatitis C virus subtype 3a. The description is as §3. The essentials:
as §1

Usually IC50 stands for the concentration at which inhibition is half-maximal. As for `Cc1ccc(S(=O)(=O)Nc2ccccc2C(=O)Nc2nc3c(C)ccc(Cl)c3s2)cc1`, the IC50 is 5 to 10 µM in assay [1] and 14 to 33 µM in assay [4]. In addition, the inhibition entry in assay [2] was “inactive”. Also, the inhibition entry in assay [3], in assay [5] and in [6] was “Active” in each case.

What is called Kd is the equilibrium constant for the complex coming apart. As for `CSc1cccc2sc(NC(=O)c3ccccc3NS(=O)(=O)c3ccc(C)cc3)nc12`, in [1], the IC50 lay within 10 to 100 µM. Besides, the Kd in [7] is over 200 µM.

In the case of `Cc1ccc(S(=O)(=O)Nc2ccccc2C(=O)Nc2nc3c(Cl)ccc(Cl)c3s2)cc1`, the inhibition result in assay [8], in assay [2], in assay [3], in assay [5], in assay [9] and in [6] was “Active” in each case. For the same molecule, the IC50 in assay [1] was 1.6 µM; in assay [4], 14 to 33 µM.

For the molecule `Cc1cc(NC(=O)Cc2csc(NS(=O)(=O)c3ccccc3)n2)ccc1Br`, the inhibition entry in [10] is “inactive”.

Regarding `Cc1ccc(S(=O)(=O)Nc2ccccc2C(=O)Nc2nc3c(cc4c5c(cccc53)CC4)s2)cc1`, the 50% inhibitory concentration (IC50) in assay [1] lay in the range of 2 to 5 µM; in [4], 14 to 33 µM. In addition, the inhibition result in assay [2] is “inactive”. The inhibition result in assay [3], in assay [5] and in assay [6] was “Active” in each case.

Turning to `CSc1cccc(NC(=O)Cc2csc(NS(=O)(=O)c3ccccc3)n2)c1`, the IC50 in assay [1] was 5 to 10 µM.

In the case of `Cc1ccc(S(=O)(=O)Nc2ccccc2C(=O)Nc2nc(-c3cc(Cl)ccc3Cl)cs2)cc1`, the IC50 in [1] was under 2 µM; in [4], 14 to 33 µM. In addition, the inhibition result in assay [2] is “inactive”. Further, the inhibition result in [3], in [5] and in assay [6] was “Active” each time.

For `Cc1ccc(S(=O)(=O)Nc2ccccc2C(=O)Nc2nc3c(Br)cccc3s2)cc1`, the IC50 in assay [1] lay in the range of 10 to 100 µM. Moreover, in assay [7], the dissociation constant Kd is over 200 µM.

Consider `Cc1c(Cl)cccc1NC(=O)Cc1csc(NS(=O)(=O)c2ccccc2)n1`, for which the IC50 in assay [1] lay within 5 to 10 µM.

Consider `Cc1ccc(S(=O)(=O)Nc2ccccc2C(=O)Nc2nc3c(ccc4ccccc43)s2)cc1`, for which the half-inhibitory concentration (IC50) in [1] lay within 5 to 10 µM.

`Cc1ccc(S(=O)(=O)Nc2ccccc2C(=O)Nc2nc3c(C)cc(C)cc3s2)cc1`: the IC50 in assay [1] lay within 2 to 5 µM.

As to `Cc1ccc(S(=O)(=O)Nc2ccccc2C(=O)Nc2nc3ccc4sc(C)nc4c3s2)cc1`, the IC50 in [1] was 2 to 5 µM.

Regarding `Cc1ccc(S(=O)(=O)Nc2ccccc2C(=O)Nc2nc3ccc4ccccc4c3s2)cc1`, the IC50 in assay [1] was 2 to 5 µM.
